Results collected from several papers.
Compare with care: the assays were run in different laboratories.
Target: Ephrin type-A receptor 4 (EPHA4, Homo sapiens, UniProt P54764)

CN(C)c1ncc(F)c(-c2cnn3ncccc23)n1  remaining binding (binding; 1 µM): 100%
O=C(NCc1ncc(C(F)(F)F)cc1Cl)c1ccc2c(c1)C1(CCS(=O)(=O)CC1)[C@H](C1CC1)N2S(=O)(=O)c1ccc(F)cc1  remaining binding (cell-free assay, competition with immobilised ligand; 1 µM): 100%
COc1ncc2cc3ccccc3nc2c1C#N  remaining binding (cell-free assay, competition with immobilised ligand; 5 µM): 100%
O=C(NCC1CCOCC1)c1n[nH]cc1NC(=O)c1c(F)cccc1F  remaining binding (binding, competition with immobilised ligand; 1 µM): 100%
O=C(c1ccc(Nc2ncc(Cl)c(-c3cc4ccccc4s3)n2)cc1)N1CCC(N2CCCC2)CC1  remaining binding (binding, competition with immobilised ligand; 1 µM): 65%
C[C@H]1CCN(c2nccc(-c3cnn4ncccc34)n2)C1  remaining binding (binding; 1 µM): 86%
O=C(N1CCS(=O)(=O)CC1)N1C[C@H](c2ccc(OC(F)(F)F)cc2)C[C@H](c2nc(C3CC3)no2)C1  remaining binding (cell-free assay, competition with immobilised ligand; 1 µM): 100%
N[C@@H]1CCN(c2nccc(-c3cnn4ncccc34)n2)C1  remaining binding (binding; 1 µM): 97%
CNC(=O)c1ccc(Nc2ncc(C(F)(F)F)c(NCc3nccnc3N(C)S(C)(=O)=O)n2)cc1  remaining binding (cell-free assay, competition with immobilised ligand; 0.1 µM): 99%
CNC(=O)[C@@H]1CC[C@@H](n2c(-c3ccc4cnccc4c3)nc3ccc(C(=O)NCc4cccc(C(N)=O)c4)cc32)C1  remaining binding (binding, competition with immobilised ligand; 1 µM): 98%
Nc1ncc2c(n1)-c1c([nH]c3ccc(C#CC4CC4)cc13)CCCC2  remaining binding (binding, competition with immobilised ligand; 1 µM): 100%
CN(C)c1nccc(-c2cnn3ncccc23)n1  remaining binding (binding; 1 µM): 99%
O=C1NC(c2ccccn2)Sc2ccccc21 (stereo not shown)  remaining binding (cell-free assay, competition with immobilised ligand; 1 µM): 89%
Cc1cnn2ncc(-c3ccnc(N(C)C)n3)c2c1  remaining binding (binding; 1 µM): 96%
O=C(c1ccc(Nc2ncc(Cl)c(-c3ccc(Cl)s3)n2)cc1)N1CCC(N2CCCC2)CC1  remaining binding (binding, competition with immobilised ligand; 1 µM): 84%
FC(F)(F)Oc1cccc(-c2cnc3ccc(-c4ccncc4)nn23)c1  remaining binding (cell-free assay, competition with immobilised ligand; 5 µM): 92%
COc1ccnn2ncc(-c3ccnc(N(C)C)n3)c12  remaining binding (binding; 1 µM): 95%
O=C(NCCCN1CCOCC1)c1ccc(Nc2nccc(-c3cc4ccccc4s3)n2)cc1  remaining binding (binding, competition with immobilised ligand; 1 µM): 82%
NS(=O)(=O)c1cc(NC(=O)Cc2ccccc2)ccc1Oc1cccc(Cl)c1  remaining binding (cell-free assay, competition with immobilised ligand; 1 µM): 97%
COc1cnc(Nc2cccc(S(N)(=O)=O)c2)nc1N1CCN(c2ccccc2)CC1  remaining binding (binding, competition with immobilised ligand; 1 µM): 97%
O=C(Nc1ccc(Oc2ccc(F)cc2)cc1)N1CCc2ncccc2[C@H]1c1ccc(F)cc1  remaining binding (cell-free assay, competition with immobilised ligand; 1 µM): 100%
c1cncc(-c2cccc(Nc3nccc(NC4CCCCC4)n3)c2)c1  remaining binding (binding, competition with immobilised ligand; 10 µM): 100%
